Measured values published in ChEMBL document CHEMBL4765456, “Discovery of novel liver X receptor inverse agonists as lipogenesis inhibitors” (Eur J Med Chem, 2020).
Activity calls are given as the source filed them. No cut-off for these calls is given here.

Tests used:
Type in all cases: cell-based
[1] = biological target: T1, Oxysterols receptor LXR-beta (Homo sapiens) (UniProt P55055); assay: (§1) Inverse agonist activity at human LXRbeta transfected in human HEK293T cells co-transfected with pSG5 and pGL3/(DR-4)-c-fos-FF-luc/pCMV/Renilla-luc assessed as receptor transactivation incubated for 20 hrs by dual luciferase reporter gene assay
T1 sequence (whole entry): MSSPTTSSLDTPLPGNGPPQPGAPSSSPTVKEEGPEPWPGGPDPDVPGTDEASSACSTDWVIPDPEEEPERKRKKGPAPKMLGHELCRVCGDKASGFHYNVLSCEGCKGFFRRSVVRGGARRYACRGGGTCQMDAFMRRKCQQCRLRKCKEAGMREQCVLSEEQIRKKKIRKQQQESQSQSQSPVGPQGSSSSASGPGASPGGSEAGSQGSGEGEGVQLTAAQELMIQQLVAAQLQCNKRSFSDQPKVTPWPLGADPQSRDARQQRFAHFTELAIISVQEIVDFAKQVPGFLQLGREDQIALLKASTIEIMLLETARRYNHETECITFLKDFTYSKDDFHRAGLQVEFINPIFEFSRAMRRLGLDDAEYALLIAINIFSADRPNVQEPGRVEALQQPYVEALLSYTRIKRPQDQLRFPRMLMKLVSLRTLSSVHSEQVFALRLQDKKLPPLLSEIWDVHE

[2] = biological target: T2, Oxysterols receptor LXR-alpha (Homo sapiens, UniProt Q13133); assay: Inverse agonist activity at human LXRalpha transfected in human HEK293T cells co-transfected with pSG5 and pGL3/(DR-4)-c-fos-FF-luc/pCMV/Renilla-luc assessed as receptor transactivation incubated for 20 hrs by dual luciferase reporter gene assay
T2 sequence (Q13133 whole entry): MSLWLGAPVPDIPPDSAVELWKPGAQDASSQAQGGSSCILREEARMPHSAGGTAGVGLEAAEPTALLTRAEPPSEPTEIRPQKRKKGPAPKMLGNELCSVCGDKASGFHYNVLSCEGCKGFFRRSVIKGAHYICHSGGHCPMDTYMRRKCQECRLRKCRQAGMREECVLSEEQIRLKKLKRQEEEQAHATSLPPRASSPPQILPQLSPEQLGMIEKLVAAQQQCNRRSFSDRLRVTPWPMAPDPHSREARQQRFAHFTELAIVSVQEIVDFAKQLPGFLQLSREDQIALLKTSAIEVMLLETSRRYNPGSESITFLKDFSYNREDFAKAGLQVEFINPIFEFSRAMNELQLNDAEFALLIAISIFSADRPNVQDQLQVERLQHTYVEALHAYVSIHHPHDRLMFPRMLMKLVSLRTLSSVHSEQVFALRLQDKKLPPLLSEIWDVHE

[3] = biological target: T3, Oxysterols receptor LXR-alpha (Homo sapiens) (UniProt Q13133); assay: Agonist activity at human LXRalpha transfected in human HEK293T cells co-transfected with pSG5 and pGL3/(DR-4)-c-fos-FF-luc/pCMV/Renilla-luc assessed as receptor transactivation at 10 uM incubated for 20 hrs by dual luciferase reporter gene assay; settings: filed as agonist
T3 sequence (whole entry): T2 sequence (Q13133 whole entry)
Method in brief: (§2)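 HEK293T cells seeded at 2 × 10^4 per well for 24 h, then transfected with pGL3/(DR-4)-c-fos-FF-luc, pCMV/Renilla-luc, pSG5/hRXRa and pSG5/hLXRa or pSG5/hLXRb. Compound added 5 h post-transfection and left 20 h. Firefly and Renilla luciferase read by dual-luciferase assay. Means ± SD from three independent experiments.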

[4] = biological target: T1, Oxysterols receptor LXR-beta (Homo sapiens); assay: Agonist activity at human LXRbeta transfected in human HEK293T cells co-transfected with pSG5 and pGL3/(DR-4)-c-fos-FF-luc/pCMV/Renilla-luc assessed as receptor transactivation at 10 uM incubated for 20 hrs by dual luciferase reporter gene assay; settings: filed as agonist; method in brief: as §2
[5] = biological target: T4, Oxysterols receptor LXR-beta (Homo sapiens, UniProt P55055); assay: as §1
T4 sequence (P55055 whole entry): T1 sequence (whole entry)

[6] = test system: HepG2; assay: Cytotoxicity against human HepG2 cells assessed as reduction in cell viability at 10 uM incubated for 48 hrs by MTT assay; settings: hepg2, 48 h
Method in brief: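 HepG2 grown in DMEM with 10% FBS at 37 °C, 5% CO2. Seeded at 1 × 10^5 per well for 24 h, treated 48 h, viability by MTT assay. Means ± SD from three independent experiments.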

[7] = test system: HEK-293T; assay: Cytotoxicity against human HEK293T cells assessed as reduction in cell viability upto 10 uM incubated for 48 hrs by MTT assay
Method in brief: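 Cells kept in DMEM with 10% FBS and 1% penicillin/streptomycin at 37 °C, 5% CO2. HEK293T seeded at 5 × 10^3 per well for 24 h, then exposed to compound for 48 h. Viability read by MTT. Means ± SD of three independent experiments.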

[8] = test system: 3T3-L1; assay: Cytotoxicity against mouse 3T3-L1 cells assessed as reduction in cell viability at 10 uM incubated for 48 hrs by MTT assay; settings: 3t3-l1, 48 h
Method in brief: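 Mouse 3T3-L1 cells in DMEM with 10% FBS, 1% penicillin/streptomycin, at 37 °C, 5% CO2. Plated at 2 × 10^3 per well for 24 h, then compound for 48 h. MTT read-out of viability. Means ± SD, three independent experiments.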

| Structure (SMILES) | Activity [1] | Activity [3] | Activity [4] | further results |
| --- | --- | --- | --- | --- |
| CC(C)[C@@H]1N(C(=O)OC(C)(C)C)CC[C@@]12C(=O)N(CCCC#N)c1ccccc12 | inactive | – | – | – |
| COC(=O)c1ccc(N2C(=O)[C@@]3(CCN(C(=O)OC(C)(C)C)[C@H]3C(C)C)c3ccccc32)cc1 | inactive | – | – | – |
| CC(C)[C@@H]1N(C(=O)OC(C)(C)C)CC[C@@]12C(=O)N(c1ccc(CO)cc1)c1ccccc12 | inactive | – | – | – |
| CC(C)[C@@H]1N(C(=O)OC(C)(C)C)CC[C@@]12C(=O)N(c1cccc(-c3ccc(CO)cc3)c1)c1ccccc12 | – | – | – | IC50 [2]: Not Active |
| CC(C)[C@@H]1N(C(=O)OC(C)(C)C)CC[C@@]12C(=O)N(c1cccc(-c3ccc(C(=O)O)c(S(C)(=O)=O)c3)c1)c1ccccc12 | – | – | – | IC50 [2]: Not Active |
| COC(=O)c1ccc(N2C(=O)[C@@]3(CCN(C(=O)OC(C)(C)C)[C@H]3C(C)C)c3ccccc32)cc1S(C)(=O)=O | inactive | Active | Active | – |
| CC(C)[C@@H]1N(C(=O)C(C)(C)C)CC[C@@]12C(=O)N(c1cccc(-c3ccc(C(=O)N(C)C)c(Cl)c3)c1)c1ccccc12 | inactive | Active | Active | – |
| CC(C)[C@@H]1N(C(=O)OC(C)(C)C)CC[C@@]12C(=O)N(CCCC(=O)O)c1ccccc12 | inactive | – | – | – |
| CC(C)[C@@H]1N(C(=O)OC(C)(C)C)CC[C@@]12C(=O)N(c1cccc(-c3ccc(C(=O)N(C)C)c(Cl)c3)c1)c1ccccc12 | inactive | Active | Active | – |
| CC(C)[C@@H]1N(C(=O)OC(C)(C)C)CC[C@@]12C(=O)N(c1cccc(-c3ccc4ccn(C)c4c3)c1)c1ccccc12 | – | – | – | IC50 [5]: > 20 µM; IC50 [2]: Not Active |
| CC(C)[C@@H]1N(C(=O)CC(C)(C)C)CC[C@@]12C(=O)N(c1cccc(-c3ccc(C(=O)N(C)C)c(Cl)c3)c1)c1ccccc12 | inactive | Active | Active | – |
| CC(C)[C@@H]1N(C(=O)OC(C)(C)C)CC[C@@]12C(=O)N(c1cccc(-c3ccc(CO)c(Cl)c3)c1)c1ccccc12 | – | – | – | IC50 [2]: Not Active |
| CC(C)[C@H]1N(C(=O)OC(C)(C)C)CC[C@]12C(=O)N(c1cccc(-c3ccc(CO)c(S(C)(=O)=O)c3)c1)c1ccccc12 | – | – | – | Activity [6]: Non-Toxic; Activity [7]: Non-Toxic; Activity [8]: Non-Toxic |
| CC(C)[C@@H]1N(C(=O)OC(C)(C)C)CC[C@@]12C(=O)N(c1ccc(CO)c(S(C)(=O)=O)c1)c1ccccc12 | inactive | Active | Active | – |
| CC(C)[C@@H]1N(C(=O)OC(C)(C)C)CC[C@@]12C(=O)N(CCCCl)c1ccccc12 | inactive | – | – | – |
